Results from different studies.
Lines come from different studies, so protocols differ. ≈ marks a conversion by molar mass, not a printed value.

With `Cc1ccccc1-c1c(-c2ccccn2)nc2n1CCC2` the EC50 was 1 µM (Leishmania infantum; parasite growth; 5 days, intracellular, amastigote).
`O=C(N[C@@H](Cc1ccccc1)C(=O)c1nc2ccccc2o1)[C@H](Cc1ccccc1)NC(=O)N1CCOCC1` gave an IC50 of over 64 µM (Leishmania infantum; parasite growth; intracellular, amastigote).
`Cc1ccc2nc(-c3ccccc3)c(CNc3cccc(C(F)(F)F)c3)n2c1` gave an IC50 of 32 µM (Leishmania infantum; parasite growth; intracellular, amastigote).
`CCCCCCC/C=C/C(=O)N1C(=O)/C(=C(/C)O)C(=O)C1Cc1ccc(O)cc1` (centres unmarked) has an MIC of 100 mg/L (≈ 250 µM) (Stenotrophomonas maltophilia; microbial growth; ATCC13637).
`O=C1C(=Cc2cc(O)cc(O)c2)Oc2ccccc21` has an inhibition of 30% (Streptococcus mutans; microbial growth; UA159; 50 µM).
The MBC of `O=C(O)CN1C(=O)/C(=C/c2ccc(-c3ccc(N(c4ccccc4)c4ccccc4)cc3)c3ccccc23)NC1=S` is reported as over 1000 mg/L (Streptococcus pyogenes; microbial killing, broth dilution; ATCC19615).
For `CC(C)CN(c1ccc(F)cc1)c1c(-c2ccccn2)nc2ccccn12`, the EC50 was 0.794 µM (Leishmania infantum; parasite growth; 5 days, intracellular, amastigote).
The IC50 of `O=C(N[C@@H](Cc1ccccc1)C(=O)c1ncc(-c2ccccc2)s1)[C@H](Cc1ccccc1)NC(=O)N1CCOCC1` is reported as 32.5 µM (Leishmania infantum; parasite growth; intracellular, amastigote).
The IC50 of `COc1ccc2nc(-c3ccccn3)c(Nc3ccc(F)cc3)n2c1` is reported as 2.16 µM (Leishmania infantum; parasite growth; intracellular, amastigote).
With `CCOC(=O)C1=C(C)N2NC(C)(c3ccccc3O)N(C(Cc3c[nH]c4ccccc34)C(=O)O)C2=NC1c1ccc(Cl)cc1` (centres unmarked) the inhibition zone was 17 mm (Streptococcus pyogenes; microbial growth; ATCC19615; 10 µg/mL, 24 h).
The IC50 of `O=C(N[C@@H](Cc1ccccc1)C(=O)c1ncc(-c2ccccc2)o1)[C@H](Cc1ccccc1)NC(=O)N1CCOCC1` is reported as over 64 µM (Leishmania infantum; parasite growth; intracellular, amastigote).
`CCOC(=O)C1=C(C)N2NC(c3ccccc3O)N(C(Cc3c[nH]c4ccccc34)C(=O)O)C2=NC1c1ccc(Cl)cc1` (centres unmarked) has an inhibition zone of 32 mm (Streptococcus pyogenes; microbial growth; ATCC19615; 15 µg/mL, 24 h).
With `c1ccc(-c2c(-c3ccccn3)nc3n2CCC3)cc1` the EC50 was 2 µM (Leishmania infantum; parasite growth; 5 days, intracellular, amastigote).
`CC(C(=O)O)N1C2=NC(c3ccc(Cl)cc3)C3=C(OC(C)(C)OC3=O)N2NC1(C)c1ccccc1O` (centres unmarked) gave an inhibition zone of 22 mm (Streptococcus pyogenes; microbial growth; ATCC19615; 15 µg/mL, 24 h).
With `O=C(N[C@@H](Cc1ccccc1)C(=O)c1cc(-c2ccccc2)on1)[C@H](Cc1ccccc1)NC(=O)N1CCOCC1` (single isomer, unassigned) the IC50 was over 64 µM (Leishmania infantum; parasite growth; intracellular, amastigote).
With `CC(=O)C1=C(C)N2NC(C)(c3ccccc3O)N(C(C)C(=O)O)C2=NC1c1ccc(Cl)cc1` (centres unmarked) the inhibition zone was 18 mm (Streptococcus pyogenes; microbial growth; ATCC19615; 15 µg/mL, 24 h).
For `C/C(O)=C1\C(=O)C(CC(C)C)N(C(=O)CCCCCc2ccccc2)C1=O` (centres unmarked), the MIC was over 200 mg/L (Stenotrophomonas maltophilia; microbial growth; ATCC13637).
`Fc1ccc(Nc2c(Cn3cccn3)nc3ccccn23)cc1` gave an IC50 of over 64 µM (Leishmania infantum; parasite growth; intracellular, amastigote).
The IC50 of `O=C(N[C@@H](Cc1ccccc1)C(=O)c1c[nH]nn1)[C@H](Cc1ccccc1)NC(=O)N1CCOCC1` is reported as over 64 µM (Leishmania infantum; parasite growth; intracellular, amastigote).
With `O=C1NC(=S)N/C1=C\c1ccc(-c2ccc(N(c3ccccc3)c3ccccc3)cc2)c2ccccc12` the MBC was over 1000 mg/L (Streptococcus pyogenes; microbial killing, broth dilution; ATCC19615).
For `CC(=O)C1=C(C)N2NC(c3ccccc3O)N(C(Cc3c[nH]c4ccccc34)C(=O)O)C2=NC1c1ccc(Cl)cc1` (centres unmarked), the inhibition zone was 30 mm (Streptococcus pyogenes; microbial growth; ATCC19615; 15 µg/mL, 24 h).
`O=C1NC(=S)S/C1=C\c1c2ccccc2c(-c2ccc(N(c3ccccc3)c3ccccc3)cc2)c2ccccc12` gave an MBC of over 1000 mg/L (Streptococcus mutans; microbial killing, broth dilution; ATCC25175).
`Fc1ccc(Nc2c(-c3ccccn3)nc3ccccn23)nc1` gave an EC50 of over 63.1 µM (Leishmania infantum; parasite growth; 5 days, intracellular, amastigote).
With `CC(=O)C1=C(C)N2NC(C)(c3ccccc3O)N(C(Cc3c[nH]c4ccccc34)C(=O)O)C2=NC1c1ccc(Cl)cc1` (centres unmarked) the inhibition zone was 32 mm (Streptococcus pyogenes; microbial growth; ATCC19615; 15 µg/mL, 24 h).
With `c1ccc(-c2nc3n(c2-c2cccnc2)CCC3)nc1` the IC50 was over 64 µM (Leishmania infantum; parasite growth; intracellular, amastigote).
The inhibition zone of `CC(=O)C1=C(C)N2NC(c3ccccc3O)N(C(C)C(=O)O)C2=NC1c1ccc(Cl)cc1` (centres unmarked) is reported as 17 mm (Streptococcus pyogenes; microbial growth; ATCC19615; 15 µg/mL, 24 h).
With `C/C(O)=C1\C(=O)C(CC(C)C)N(C(=O)C=Cc2ccccc2)C1=O` (centres unmarked) the MIC was over 200 mg/L (Stenotrophomonas maltophilia; microbial growth; ATCC13637).
`O=C(O)CN1C(=O)/C(=C/c2ccc(-c3ccc(N(c4ccccc4)c4ccccc4)cc3)c3ccccc23)SC1=S` gave an MIC of 1000 mg/L (≈ 1750 µM) (Streptococcus pyogenes; microbial growth, broth dilution; ATCC19615).
For `C[Si](C)(C)c1cc(C(=O)[C@H](Cc2ccccc2)NC(=O)[C@H](Cc2ccccc2)NC(=O)N2CCOCC2)no1` (mixture of isomers), the IC50 was over 64 µM (Leishmania infantum; parasite growth; intracellular, amastigote).
`O=C1NC(=S)N/C1=C\c1c2ccccc2c(-c2ccc(N(c3ccccc3)c3ccccc3)cc2)c2ccccc12` has an MBC of over 1000 mg/L (Streptococcus pyogenes; microbial killing, broth dilution; ATCC19615).
The MIC of `CCCCCCC/C=C/C(=O)N1C(=O)/C(=C(\O)c2ccc(F)cc2)C(=O)C1CC(C)C` (centres unmarked) is reported as 50 mg/L (≈ 116 µM) (Stenotrophomonas maltophilia; microbial growth; ATCC13637).
The MBC of `O=C(O)CN1C(=O)/C(=C/c2c3ccccc3c(-c3ccc(N(c4ccccc4)c4ccccc4)cc3)c3ccccc23)SC1=S` is reported as over 1000 mg/L (Streptococcus pyogenes; microbial killing, broth dilution; ATCC19615).
For `CCOC(=O)C1=C(C)N2NC(C)(c3ccccc3O)N(C(C)C(=O)O)C2=NC1c1ccc(Cl)cc1` (centres unmarked), the inhibition zone was 14 mm (Streptococcus pyogenes; microbial growth; ATCC19615; 10 µg/mL, 24 h).
The MBC of `O=C(O)CN1C(=O)/C(=C/c2ccc(-c3ccc(N(c4ccccc4)c4ccccc4)cc3)cc2)SC1=S` is reported as 500 mg/L (≈ 957 µM) (Streptococcus pyogenes; microbial killing, broth dilution; ATCC19615).
The inhibition of `O=C1C(=Cc2ccc(O)c(O)c2)Oc2ccccc21` is reported as 40% (Streptococcus mutans; microbial growth; UA159; 50 µM).
